From publication PMC5912934 (ChemMedChem, 2017)

Legend:
[1] = test system: A549 adenocarcinomic human alveolar basal epithelial cells; experiment: IC50 proliferation assay; format: cell-based; conditions: A549, 72 h, read-out: A549 cancer cell line activity (IC50)
In short: (§1)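 Cells were grown at 37 °C in 5% CO2 in RPMI 1640 or DMEM with 10% heat-inactivated FBS and 1% glutamine, then seeded in 96-well plates the afternoon before treatment. About 18 h later, the test compound was semi-serially diluted in DMSO, then in growth medium, and added. After 72 h, WST-1 was added and plates were read after a further 4 h at 37 °C. Assays were run in triplicate.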

HeLa cells = conditions: read-out: IC50 against HeLa cells; cited from earlier work
[2] = test system: various cancer cell lines; experiment: Cancer cell line screening, all cell lines together; format: cell-based, human; conditions: for IC50: Homo sapiens, read-out: IC50 in cancer cell lines, lowest value
[3] = test system: MOLM-14 acute monocytic leukemia cells; experiment: IC50 proliferation assay; format: cell-based; conditions: Homo sapiens, MOLM-14, 72 h, read-out: MOLM14 cancer cell line activity (IC50)
In short: as §1

female nude mice = experiment: Maximum tolerated dose assay; format: in vivo
[4] = Aqueous benchtop stability in phosphate buffer; format: physicochemical; conditions: 25 μg/mL, pH 5.0, 7.0 and 7.5, room temperature, up to 24 hours
In short: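 Test compound at 1 mg/mL in anhydrous DMSO (stock) was spiked into phosphate buffer at 25 μg/mL, at pH 5.0, 7.0 and 7.5, and stirred at room temperature. Aliquots were taken at 0, 0.25, 0.5, 1, 4, 8 and 24 h and checked by TLC against a verified standard. Aliquots were then extracted twice with chloroform, and the residue was examined by 1H NMR to confirm the TLC findings.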

Stability in human serum = format: in vitro ADME; conditions: pooled human serum, up to 24 hours
In short: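 The test compound came from a 1 mg/mL anhydrous DMSO stock and was incubated in pooled human serum […]. It followed the same workflow as the buffer test. Timed aliquots were taken up to 24 h and compared by TLC against a verified standard. Aliquots were then extracted with two chloroform portions, the solvent was removed, and the residue was analysed by 1H NMR to verify TLC.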

γ-H2Ax in MOLM-14 cells = experiment: Gamma-H2Ax DNA damage assay in MOLM-14 cells; format: cell-based, human; conditions: MOLM-14 cells grown in 0.5 and 4 μM for 24 hours
In short: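 MOLM-14 cells were seeded the evening before at 1×10^5 cells/mL in RPMI 1640/10% FBS. Controls were DMSO and 6.0 Gy gamma irradiation (collected after 1 h); treated cells were collected after 24 h. Cells were washed in PBS/2% serum, cytospun at 1.5×10^5 cells/slide, fixed 15 min in 4% PFA, permeabilised (Triton X-100 buffer), and blocked overnight in 10% FBS/PBS/0.1% Triton. Staining used anti-γ-H2Ax plus DyLight anti-mouse secondary with DAPI mount; slides were examined by fluorescence microscopy.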

[5] = Mouse model pharmacokinetic study; conditions: in vivo, 10 mg/kg
In short: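 Mouse plasma was analysed by a validated LC/MS/MS assay. Proteins were precipitated with an equal volume of acetonitrile after adding an internal standard (a related analogue, final 1000 ng/mL), then vortexed 10 min and centrifuged at 14,000 rpm. Standard ranges were 1–1,000 ng/mL for parent and 10–10,000 ng/mL for prodrug. Separation used a C18 column with a 0.1% formic acid/acetonitrile gradient at 1 mL/min. Detection was positive electrospray on a triple quadrupole.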

Mouse plasma stability = format: in vitro ADME
In short: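 Mouse plasma was spiked with 500 ng/mL prodrug and assayed for both prodrug and parent at 0, 5, 15, 30, 45, 60 and 90 min. Conversion was expressed as analyte counts to avoid differences between the two standard curves.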

[6] = Aqueous benchtop stability at CCPC; format: physicochemical; conditions: LC/MS; for deviation of recovered from expected concentration in aqueous solution: 5-500 ng/mL in 1:1 acetonitrile/Millipore H2O
In short: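 Prodrug and its parent were spiked at 5, 12.5, 25, 50, 125, 250 and 500 ng/mL into 1:1 acetonitrile/Millipore water. Both analytes were measured by LC/MS. Concentrations were quantified against a previously constructed calibration curve at the same concentrations.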

IC50 [2] | Structure (SMILES) | IC50 (HeLa cells) | aqueous stability in phosphate buffer [4] | stability in human serum (Stability in human serum) | deviation of recovered from expected concentration in aqueous solution [6] | further results
≥ 0.014 µM | Clc1nc(Cl)c2[nH]ccc2n1 [Compound 5, 2,4-Dichloro-5H-pyrrolo[3,2-d]pyrimidine] | 19 ± 3 µM | – | – | – | IC50 [1]: 14.5 ± 3.5 µM; IC50 [3]: 9.5 ± 3.1 µM
≥ 0.014 µM | Clc1nc(Cl)c2[nH]cc(I)c2n1 [Compound 7, 2,4-Dichloro-7-iodo-5H-pyrrolo[3,2-d]pyrimidine] | – | stable | stable | ≤ 5.7% | DNA damage (γ-H2Ax staining) (γ-H2Ax in MOLM-14 cells): significant DNA damage; time to little to no detection of the compound in mouse plasma [5]: ≤ 70 min; deviation in plasma over the time frame investigated (Mouse plasma stability; mouse plasma, 0-90 minutes): 5.7%; stability in plasma (Mouse plasma stability; mouse plasma, time frame investigated (0-90 minutes)): excellent stability
– | Clc1nc(Cl)c2c(n1)c(I)cn2COCc1ccccc1 [Compound 8, 5-((Benzyloxy)methyl)-2,4-dichloro-7-iodo-pyrrolo[3,2-d]pyrimidine] | – | – | – | – | decrease of activity compared to the parent ([2]; fold, versus parent 7, Table 1 cell lines): ten-fold
– | Cc1ccc(S(=O)(=O)n2cc(I)c3nc(Cl)nc(Cl)c32)cc1 [Compound 9, 2,4-Dichloro-7-iodo-5-tosyl-pyrrolo[3,2-d]pyrimidine] | – | stable | – | 15.8% | increase in maximum tolerated dose compared to parent compound 7 (female nude mice; fold, versus 7): four-fold; time to undetectable in biological media (Mouse plasma stability; biological media (Figure 4, mouse plasma)): ≤ 1 hour; conversion of 9 to 7 in mouse plasma (Mouse plasma stability; mouse plasma spiked with 500 ng/mL, 0-90 minutes): Significant conversion; hydrolysis of 9 to 7 in aqueous solution ([6]; 1:1 acetonitrile/Millipore H2O): no observed hydrolysis

Structure (SMILES) | IC50 [2] | IC50 (HeLa cells) | aqueous stability in phosphate buffer [4] | stability in human serum (Stability in human serum) | deviation of recovered from expected concentration in aqueous solution [6] | further results
Clc1nc(Cl)c2[nH]cc(Br)c2n1 [Compound 6, 7-Bromo-2,4-dichloro-5H-pyrrolo[3,2-d]pyrimidine] | ≥ 0.014 µM | 0.92 ± 0.04 µM | stable | stable | – | toxicity relative to 7 (female nude mice; female, nude, mouse, in vivo): 2 fold
